The test system of test [1] is K562. Description: Induction of morphological changes in human K562 cells assessed as elongation of cells at 30 nM after 6 hrs. Format: functional, cell-based. The gist of the method:
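K562 cells kept in RPMI-1640 with 10% FBS, 2.05 mM glutamine and penicillin/streptomycin at 37 °C, 5% CO2. Exposed to 30 nM drug alongside DMSO-treated controls. Cell morphology examined by microscopy.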

In test [2] the test system is K562. Description: Induction of apoptosis in human K562 cells assessed as viable cells at 30 nM after 24 hrs by Annexin V-FITC/propidium iodide staining-based flow cytometric analysis (reference value: 95.8%). Format: functional. The settings on record: K562, 24 h, read-out: Activity. (In flow cytometry, cells or beads pass a laser one at a time.)
For test [3], the system named is K562. Description: Induction of apoptosis in human K562 cells assessed as viable cells at 30 nM after 48 hrs by Annexin V-FITC/propidium iodide staining-based flow cytometric analysis (reference value: 95.8%). The settings on record: K562, 48 h, read-out: Activity. Format: functional.
Test [4] has as its system K562. Kind of test: Induction of apoptosis in human K562 cells assessed as viable cells at 300 nM after 6 hrs by Annexin V-FITC/propidium iodide staining-based flow cytometric analysis (reference value: 95.6%). Format: functional. The settings on record: K562, 6 h, read-out: Activity.
For test [5], the system named is K562. Kind of test: Induction of apoptosis in human K562 cells assessed as early apoptotic cells at 300 nM after 6 hrs by Annexin V-FITC/propidium iodide staining-based flow cytometric analysis (reference value: 2.2%). Format: functional.
Test [6] concerns K562. Description: Induction of apoptosis in human K562 cells assessed as late apoptotic cells at 300 nM after 6 hrs by Annexin V-FITC/propidium iodide staining-based flow cytometric analysis (reference value: 2.1%). Format: functional.
The test system of test [7] is K562. Description: Induction of apoptosis in human K562 cells assessed as early apoptotic cells at 300 nM after 12 hrs by Annexin V-FITC/propidium iodide staining-based flow cytometric analysis (reference value: 2.2%). Format: functional.
The subject of test [8] is K562. Kind of test: Induction of apoptosis in human K562 cells assessed as necrotic cells at 300 nM after 12 hrs by Annexin V-FITC/propidium iodide staining-based flow cytometric analysis (reference value: 0%). Format: functional.
The subject of test [9] is K562. Kind of test: Induction of apoptosis in human K562 cells assessed as early apoptotic cells at 300 nM after 24 hrs by Annexin V-FITC/propidium iodide staining-based flow cytometric analysis (reference value: 2.2%). Format: functional.
Test [10] relates to K562. Description: Induction of apoptosis in human K562 cells assessed as viable cells at 300 nM after 48 hrs by Annexin V-FITC/propidium iodide staining-based flow cytometric analysis (reference value: 95.6%). As to conditions: K562, 48 h, read-out: Activity. Format: functional.
Test [11] concerns HepG2. Kind of test: Anti-migratory activity against human HepG2 cells at 30 nM after 48 hrs by wound-healing assay relative to control. Format: functional. The gist of the method:
(§1)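 HepG2 cells seeded at 2 × 10^5 cells/well in DMEM and grown 24 h. Monolayer scratched with a 10 μl pipette tip, then PBS-washed three times. Treated with DMSO or compound (10, 30, 100 nM) at 37 °C, 5% CO2, imaged by microscopy at 0–48 h. Migration distance measured; inhibition ratio calculated against DMSO control.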

Test [12] has as its system HepG2. Description: Anti-migratory activity against human HepG2 cells at 100 nM after 48 hrs by wound-healing assay relative to control. Format: functional. The gist of the method: as §1
The subject of the next test is HUVEC. Kind of test: Antiangiogenic activity against HUVEC assessed as inhibition of tube formation after 12 hrs by microscopic analysis. Format: functional, cell-based. As to conditions: Homo sapiens. The gist of the method:
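Matrigel (13.9 mg/mL) polymerized 30 min at 37 °C. HUVECs (1 × 10^5 cells/well) in Ham's F-12 + 10% FBS plated on the gel; after 40 min, DMSO or compound (10, 30, 100 nM) added. Incubated 12 h at 37 °C, 5% CO2; capillary-like tube formation photographed by microscopy.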

Structures are written as SMILES. Activity calls are given as the source filed them. The calls are words filed in the database; no cut-off is given here.

Turning to `COc1ccc(CN2C(=O)C(=O)c3cc(-c4ccc(OC)cc4)ccc32)cc1`, in the test on K562 [1], the outcome was Active. For the same compound, the viability at 0.03 µM is 88.5% in the test on K562 [2] and 55.6% with K562 [3]. In addition, the viability at 0.3 µM in the test with K562 [4] turned out to be 93.6%; with K562 [10], 4.7%. Moreover, the Activity in the test on K562 [5] was found to be 2.4%; with K562 [6], 3.8%; with K562 [7], 5.7%; with K562 [8], 0.4%; with K562 [9], 12.4%; with HepG2 [11], 26.9%. The Activity with HepG2 [12] was 47.9%; in the test on HUVEC, “Dose-dependent effect”.
